From PubChem
A selection: hits, their analogues and other compounds. The true share with any hit is near 1.3%.
G6PDH CS – counter-screen for G6PDH assay hits: L. mesenteroides G6PDH inhibition | Purified L. mesenteroides G6PDH, diaphorase/resazurin coupled fluorescence, 45 min | inhibition, % at 5 µM | hit rate 0.12% among 200,000 | AID 1020; in the data active = inhibition above about 50%
Diaph act CS – diaphorase activation or chemical reduction counter-screen | Diaphorase/resazurin coupled assay, resorufin fluorescence, 16 min; stronger effect = higher value; 1 = vehicle wells, 0 = NADH-free wells | activation factor at 20 µM | hit rate 0.005% among 190,000;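 active = diaphorase activity raised at least twofold by the compound at 20 µM; inactive = activation factor below 2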
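test system = bacterial diaphorase enzyme (C. kluyveri) | quantity = enzyme 0.07 U/mL final | reagent = NADH substrate 0.114 mM plus resazurin dye 0.1 mM, final | incubation = 16 min enzyme reaction, ambient temperature | buffer or medium = HEPES pH 7.4 buffer with MgCl2 and Tween 20 | signal = fluorescence of resorufin, 544 nm excitation, 590 nm emission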
Diaph inh CS – counter-screen for diaphorase-based assays: diaphorase inhibitors and chemical oxidizers; diaphorase resazurin-to-resorufin fluorescence, NADH, 16 min; bacterial (C. kluyveri) enzyme, not human; inhibition, % at 20 µM; hit rate 0.69% among 190,000; AID 1217;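 active = primary screen inhibition at 20 µM above a set limit, cut at about 50% in these data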;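 note: plate controls were DMSO with full reaction for no effect and wells lacking NADH for full effect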
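Assay system: diaphorase enzyme from Clostridium kluyveri. Quantity: enzyme working solution with 0.14 U/mL diaphorase. Schedule: reaction incubation of 16 min at room temperature. Technique: resorufin fluorescence, excitation 544 nm, emission 590 nm. Controls: No-NADH positive control and DMSO neutral control.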
PfGluPho inh – PfG6PD (Plasmodium falciparum) enzyme inhibition | AID 504690 | hit rate 0.78% among 350,000 | PfGluPho enzyme, NADPH resazurin-diaphorase fluorescence | inhibition, % at 20 µM;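 active = inhibition reaching at least a set limit at 20 µM in the primary screen, cut at about 59% in these data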;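 note: 0% = DMSO wells with substrate and 100% = DMSO wells lacking glucose-6-phosphate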
HKDC1 inhibitor – inhibitors of human hexokinase HKDC1; recombinant HKDC1, G6PDH/diaphorase resazurin coupled fluorescence; inhibition, % at 20 µM; hit rate 0.16% among 340,000;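 active = inhibition above about 35% when tested at 20 µM, limit read from the data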;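 note: plate controls were DMSO wells with enzyme for no effect and DMSO wells lacking enzyme for full effect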
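Assay system – recombinant HKDC1 (HK5) hexokinase enzyme, produced in-house · Input – HKDC1 at 5 µg/mL · Reagent – glucose plus 1 mM ATP as hexokinase substrates · Timing – 90 min reaction incubation at room temperature, dark · Measured by – G6PDH/diaphorase-coupled fluorescence, 1 mM NADP, 100 µM resazurin, 525/613 nm · Benchmarks – DMSO-enzyme wells negative, buffer-substituted wells positive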
PfGluPho conf – confirmation of Plasmodium falciparum G6PD inhibitors. hit rate 34% among 2,400. recombinant PfGluPho, NADPH-diaphorase-resazurin fluorescence. inhibition, % at 20 µM. shares compounds with PfGluPho inh;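 active = inhibition of at least 50% at 20 µM in any single replicate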;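 note: 0% = DMSO with substrate and 100% = DMSO lacking glucose-6-phosphate substrate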
Diaph ctr 10uM – inhibits diaphorase or oxidizes, flagging false PfG6PD hits; shares compounds with PfGluPho inh; diaphorase-coupled resazurin reduction, fluorescence, NADPH 10 uM; inhibition, % at 20 µM; hit rate 39% among 820;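 active = average inhibition reaching 50% or more with the compound at 20 µM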;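 note: resorufin red fluorescence formed as diaphorase reduces resazurin using NADPH; 0% = DMSO with enzyme and 100% = DMSO without enzyme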
Diaph ctr 30uM – inhibits diaphorase or oxidizes, flagging false PfG6PD hits; hit rate 29% among 820; Diaphorase/resazurin coupled assay, resorufin fluorescence, 30 uM NADPH; shares compounds with PfGluPho inh; inhibition, % at 20 µM;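 active = inhibition averaging 50% or more, tested at 20 µM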;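 note: 0% = DMSO with enzyme and 100% = DMSO wells lacking diaphorase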
Starred values were filed as active, the others as inactive; nt = no result shown.

SMILES | G6PDH CS | Diaph act CS | Diaph inh CS | PfGluPho inh | HKDC1 inhibitor | PfGluPho conf | others
CCCCN1C(=O)/C(=C2\SC(N3CCCCC3)=NC2=O)c2ccccc21 | -3 | 0.7 | 32 | 65* | 5 | 2
COc1c(Cl)c(=O)oc2ccc(Cl)cc12 | nt | nt | nt | -16 | nt | nt
Cc1ccc([C@@H]2C[C@H]3[C@@H](CN2S(=O)(=O)c2ccc(C)cc2)C(=O)C[C@@H](c2ccc(C)cc2)N3S(=O)(=O)c2ccc(Cl)cc2)cc1 | nt | nt | nt | 4 | nt | nt
Cc1cc(C)c(S(=O)(=O)c2cccc(Br)c2C)c(Cl)n1 | nt | nt | nt | 69* | 1 | 22
COc1ccccc1NS(=O)(=O)c1ccc(C)c(C(=O)Nc2ccc(S(=O)(=O)Nc3onc(C)c3C)cc2)c1 | nt | nt | nt | -26 | 0 | nt
Oc1cccc(/C=N/N(Cc2ccccc2)c2ccccc2)c1 | -1 | 0.8 | 16 | 3 | 4 | nt
Nc1ccccc1SC(CC(=O)c1ccccc1)c1ccc([N+](=O)[O-])cc1 (centres undefined) | nt | nt | nt | 61* | nt | 10
O=C(O)c1ccc(NNC(=S)Nc2cc(C(F)(F)F)ccc2Cl)cc1 | nt | nt | nt | -2 | 4 | nt
C=CCc1cccc2cc(C(=O)Nc3ccc(F)cc3)c(=O)oc12 | 1 | 1 | 2 | -4 | -7 | nt
CCOC(=O)Cc1csc(-n2sc3ccccc3c2=O)n1 | 7 | 0.8 | 20 | 124* | 6 | 81* | Diaph ctr 10uM=-14;Diaph ctr 30uM=4
O=C(Cn1sc2ccccc2c1=O)NC12CC3CC(CC(C3)C1)C2 | -4 | 0.9 | 12 | 125* | 0 | 106* | Diaph ctr 10uM=-20;Diaph ctr 30uM=-22
CCOc1ccc(NC(=O)CSc2ccc(-c3ccccn3)nn2)cc1 | -30 | 0.9 | 14 | 5 | -8 | nt
Cc1c(NC(=O)COC(=O)c2cccc(F)c2)c(=O)n(-c2ccccc2)n1C | nt | nt | nt | -3 | nt | nt
Cc1nc2cc(NC(=O)N3CCN(c4ccccn4)CC3)ccc2o1 | 4 | 0.9 | 8 | 35 | -3 | nt
CC1CCN(C(=O)c2ccc(S(=O)(=O)Cc3cccc(F)c3)c([N+](=O)[O-])c2)CC1 | 12 | 1 | 0 | 18 | -4 | nt
CCOc1cc(/C=N/O)ccc1OCc1ccc(C)cc1 | -3 | 0.8 | 21 | 66* | -6 | 42
COc1cccc(/C=N/NC(=O)c2c(C)nc3ccc(Br)cn23)c1 | 9 | 1 | 4 | 91* | 3 | 54* | Diaph ctr 10uM=40;Diaph ctr 30uM=40
Oc1ccc(N2CCN(C(=S)NCCc3ccccc3)CC2)cc1 | 8 | 0.7 | 33 | 67* | 7 | 11
CN1CCN(C(=S)NC(=O)c2ccc(Br)cc2)CC1 | nt | nt | nt | -4 | 0 | nt
CCN(C(C)=O)c1cnc(C=NNC(N)=S)c2ccccc12 | nt | nt | nt | 34 | -16 | nt
O=C(CN(Cc1ccc(Br)cc1)S(=O)(=O)c1ccccc1)NCc1cccnc1 | nt | nt | nt | 63* | 2 | 27
CC(C)(C)c1ccc(-c2cn(-c3ccc(Br)cc3)c3[n+]2CCCS3)cc1 | 6 | 1.2 | -17 | 15 | 12 | nt
O=C(NCc1ccco1)C1CCCN(S(=O)(=O)c2cc(Cl)ccc2Cl)C1 (centres undefined) | nt | nt | nt | -6 | -7 | nt
CC(=O)N1CCN(S(=O)(=O)c2cccc(C(=O)Nc3ccccc3N3CCOCC3)c2)CC1 | 2 | 1.2 | -17 | -11 | 5 | nt
COc1ccc(NC(=O)c2cn(CCC#N)nc2-c2cc3ccccc3o2)cc1 | 2 | 0.8 | 17 | 8 | -3 | nt
CCn1c(NC(=O)c2ccc(C)cc2)c2ccccc2nc1=O | -12 | 1 | -4 | 72* | -3 | 36
O=C(Nc1ccccn1)c1sc2cc([N+](=O)[O-])ccc2c1Cl | nt | nt | nt | 70* | -22 | 61* | Diaph ctr 10uM=-15;Diaph ctr 30uM=-18
COc1ccc(C(C(=O)NCCC(C)C)N(CCO)C(=O)c2snc(C(N)=O)c2N)cc1 (centres undefined) | nt | nt | nt | 4 | -3 | nt
Cc1cccc2c1N(CCCOc1ccccc1)C(=O)C2=O | 10 | 0.9 | 13 | 1 | 19 | nt
